Data published in ChEMBL document CHEMBL1128684, “The serotonin 5-HT4 receptor. 2. Structure-activity studies of the indole carbazimidamide class of agonists” (J Med Chem, 1995).

Legend:
[1] = target: 5-hydroxytryptamine receptor 4 (Cavia porcellus) (UniProt O70528); experiment: Relative efficacy compared to serotonin(1) in 5-hydroxytryptamine 4 assay; type: functional
In short: (§1)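 Longitudinal muscle strips of guinea pig ileum kept in tyrode solution with 0.1 μM methylsergide. Twitch contractions (2–3 s) evoked through platinum electrodes by square-wave pulses at 0.1 Hz and 2 ms duration. Once a stable submaximal response was reached, noncumulative concentration–response curves were built for the agonists.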

[2] = target: 5-hydroxytryptamine receptor 4 (Cavia porcellus) (UniProt O70528); experiment: 5-hydroxytryptamine 4 receptor agonistic activity was measured by twitch response enhancing activity in electrically stimulated guinea pig ileum preparation; type: functional, tissue-based; in short: as §1
[3] = target: T1, 5-hydroxytryptamine receptor 2A (Rattus norvegicus, UniProt P14842); experiment: Agonistic activity against 5-hydroxytryptamine 2A receptor in rat cortex using [3H]-ketanserin; type: tissue-based
In short: (§2)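 Binding to rat cortex. Table footnote lists [3H]ketanserin as the radioligand.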

[4] = target: Serotonin 3 (5-HT3) receptor; experiment: Antagonistic activity against 5-hydroxytryptamine 3 receptor in guinea pig ileum assay
[5] = target: T1, 5-hydroxytryptamine receptor 2A; experiment: (§3) Agonistic activity against 5-hydroxytryptamine 2A receptor in rat cortex using [3H]ketanserin; type: tissue-based; in short: as §2
[6] = target: T1, 5-hydroxytryptamine receptor 2A; experiment: as §3; type: functional, tissue-based

Chain of 5-hydroxytryptamine receptor 4 (Cavia porcellus) (O70528 whole entry): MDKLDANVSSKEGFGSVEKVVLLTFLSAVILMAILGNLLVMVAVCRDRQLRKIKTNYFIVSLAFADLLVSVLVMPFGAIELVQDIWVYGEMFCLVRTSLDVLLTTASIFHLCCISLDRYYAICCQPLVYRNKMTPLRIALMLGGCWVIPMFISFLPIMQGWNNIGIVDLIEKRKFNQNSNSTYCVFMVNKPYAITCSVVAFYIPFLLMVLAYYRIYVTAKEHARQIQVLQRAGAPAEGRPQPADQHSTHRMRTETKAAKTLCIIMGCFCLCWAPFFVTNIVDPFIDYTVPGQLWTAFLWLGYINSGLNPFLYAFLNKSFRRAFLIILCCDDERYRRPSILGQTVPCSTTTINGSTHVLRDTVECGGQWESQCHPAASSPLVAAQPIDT
T1 sequence (P14842 whole entry): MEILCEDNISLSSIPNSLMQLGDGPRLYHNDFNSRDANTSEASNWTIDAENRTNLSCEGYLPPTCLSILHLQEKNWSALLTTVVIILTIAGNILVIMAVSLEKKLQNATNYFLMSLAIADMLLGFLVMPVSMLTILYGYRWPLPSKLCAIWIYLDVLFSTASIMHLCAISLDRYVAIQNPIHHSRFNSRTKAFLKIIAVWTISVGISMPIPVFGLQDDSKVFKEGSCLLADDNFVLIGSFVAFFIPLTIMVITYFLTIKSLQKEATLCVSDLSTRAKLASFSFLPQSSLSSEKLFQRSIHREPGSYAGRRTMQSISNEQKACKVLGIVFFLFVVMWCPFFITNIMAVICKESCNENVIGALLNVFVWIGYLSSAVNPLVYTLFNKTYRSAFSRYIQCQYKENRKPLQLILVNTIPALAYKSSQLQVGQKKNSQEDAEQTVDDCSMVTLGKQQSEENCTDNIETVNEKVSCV

| Compound | Relative efficacy [1] | pD2 [2] | Ki [3] [nM] | pA2 [4] | Ki [5] [nM] | Ki [6] [nM] |
| --- | --- | --- | --- | --- | --- | --- |
| CCCCC/N=C(/N)N/N=C/c1c[nH]c2ccc(OCCN(C)C)cc12 | 0.3 | 7.6 |  |  |  |  |
| CCCCC/N=C(/N)N/N=C/c1c[nH]c2ccc(OCc3ccccc3)cc12 | 1.8 | < 6 |  |  |  |  |
| CCCCC/N=C(/N)N/N=C/c1c[nH]c2ccc(OCCC(C)C)cc12 | 0.8 | 5.9 |  |  |  |  |
| Oc1ccc2[nH]cc(/C=N/NC3=NCCC3)c2c1 | 1 | 7.1 |  |  |  |  |
| CCCCC/N=C(/N)N/N=C/c1c[nH]c2ccc(NS(C)(=O)=O)cc12 | 0 | < 4 |  |  |  |  |
| N/C(=N/N=C/c1c[nH]c2ccc(O)cc12)NCCc1ccccc1Cl | 0.5 | 8.5 |  |  |  |  |
| N/C(=N/N=C/c1c[nH]c2ccc(O)cc12)NCCCc1ccccc1 | 0.4 | 8.5 |  |  |  |  |
| N/C(=N/C(=O)NC1CCCCC1)N/N=C/c1c[nH]c2ccc(O)cc12 | 0.5 | 8.5 |  |  |  |  |
| CN1CCN=C1N/N=C/c1c[nH]c2ccc(O)cc12 | 0 | < 4 |  |  |  |  |
| CCCCC/N=C(/N)N/N=C/c1c[nH]c2ccc(OC(C)C)cc12 | 0.5 | 6.8 | 2510 | < 5 |  |  |
| CCCCC/N=C(/N)N/N=C/c1c[nH]c2ccc(OC(=O)N(C)C)cc12 | 0.7 | < 7 |  |  |  |  |
| CN(/N=C/c1c[nH]c2ccc(O)cc12)C(=N)N | 0.5 | 5.8 |  |  |  |  |
| CCCCC/N=C(/N)N/N=C/c1c[nH]c2ccc(OCCO)cc12 | 1 | 7.4 |  |  |  |  |
| CCCCCNC(=N)N/N=C/c1c[nH]c2ccc(O)cc12 | 0.9 | 9.3 |  | < 5 | 224 |  |
| N/C(=N/N=C/c1c[nH]c2ccc(O)cc12)NCCc1ccc(Cl)cc1 | 0.2 | 8.4 |  |  |  |  |
| CCCCC/N=C(/N)N/N=C/c1c[nH]c2ccc(OCCOC)cc12 | 0.7 | 6.6 |  |  |  |  |
| Cl.N/C(=N/N=C/c1c[nH]c2ccc(O)cc12)NCCc1ccc(Cl)c(Cl)c1 | 0.1 | > 10 | 191 | < 5 |  |  |
| CCCCC/N=C(/N)N/N=C/c1c[nH]c2ccc(OC)nc12 | 1 | 7.1 |  |  |  |  |
| CCCCC/N=C(/N)N/N=C/c1c[nH]c2ccc(N)cc12 | 1.6 | 7.6 |  |  |  |  |
| CCCCC/N=C(/N)N/N=C/c1c[nH]c2ccc(OCC(=O)N(C)C)cc12 | 1.4 | 7.3 |  |  |  |  |
| CCCCC/N=C(/N)N/N=C/c1c[nH]c2ccc(O)nc12 | 0.9 | 7.8 |  |  | 1350 |  |
| CCCCCCCCNC(=N)N/N=C/c1c[nH]c2ccc(O)cc12 | 0 | < 4 |  |  |  |  |
| CCCCC/N=C(/N)N/N=C/c1c[nH]c2ccc(OCC=C(C)C)cc12 | 2.2 | 8.15 |  | < 5 | 6310 |  |

| Compound | Relative efficacy [1] | pD2 [2] | Ki [3] [nM] | pA2 [4] | Ki [5] [nM] | Ki [6] [nM] |
| --- | --- | --- | --- | --- | --- | --- |
| Oc1ccc2[nH]cc(/C=N/Nc3ncc[nH]3)c2c1 | 1 | 8.2 |  |  | 1620 |  |
| CCCCC/N=C(/N)N/N=C/c1c[nH]c2ccc(OC(=O)c3ccccc3)cc12 | 0.5 | 7 |  |  |  |  |
| CCCCC/N=C(/N)N/N=C/c1c[nH]c2ccc(OCOC)cc12 | 0.7 | 7.5 |  |  |  |  |
| N/C(=N/N=C/c1c[nH]c2ccc(O)cc12)NCCNC(=O)c1ccccc1 | 0.5 | 8.5 |  |  |  |  |
| CCCCCCCN(C)C(=N)N/N=C/c1c[nH]c2ccc(O)cc12 | 1.6 | 8 |  |  | 2340 |  |
| N/C(=N/N=C/c1c[nH]c2ccc(O)cc12)NCCc1ccccc1 | 1 | 9.1 |  |  |  |  |
| CCCCCNC(=N)N/N=C/c1c[nH]c2ccc(OC)cc12 | 0.2 | 6.9 |  |  |  |  |
| CCCCC/N=C(/N)N/N=C/c1csc2ccc(OC)cc12 | 0.5 | 6.1 |  |  |  |  |
| CCCCC/N=C(/N)N/N=C/c1c[nH]c2ccc([Si](C)(C)C)cc12 |  | < 5.5 |  |  |  |  |
| CCCCC/N=C(/N)N/N=C/c1[nH]nc2ccc(O)cc12 | 0 | < 4 |  |  |  |  |
| Oc1ccc2[nH]cc(/C=N/Nc3ccccn3)c2c1 | 0.8 | 6.1 |  |  |  |  |
| CCCCC/N=C(/N)N/N=C/c1c[nH]c2ccc(OCC)cc12 | 0.1 | < 7 |  |  |  |  |
| CCCCC/N=C(/N)N/N=C/c1[nH]nc2ccc(OC)cc12 | 0 | < 4 |  |  |  |  |
| COc1cccc(CCNC(=N)N/N=C/c2c[nH]c3ccc(O)cc23)c1 | 0.5 | 8.9 |  |  |  |  |
| Oc1ccc2[nH]cc(/C=N/NC3=NCCS3)c2c1 | 0.5 | 6.5 |  |  |  |  |
| CCCCC/N=C(/N)N/N=C/c1c[nH]c2ccc(OC(=O)CCCCC)cc12 | 0 | < 4 |  |  |  |  |
| CCCC(=O)/N=C(/N)N/N=C/c1c[nH]c2ccc(O)cc12 | 1 | 7.7 |  |  |  |  |
| CCCCCN(C)C(=N)N/N=C/c1c[nH]c2ccc(O)cc12 | 0.3 | 7.7 |  |  |  |  |
| Cl.N=C(N)N/N=C/c1c[nH]c2ccc(O)cc12 | 1.5 | 8.8 |  | < 5 |  | 240 |
| N/C(=N/N=C/c1c[nH]c2ccc(O)cc12)NCCCO | 0.7 | 7.7 |  |  |  |  |
| CCCCC/N=C(/N)N/N=C/c1c[nH]c2ccccc12 | 0.1 | < 6 |  |  |  |  |
| Oc1ccc2[nH]cc(/C=N/NC3=NCCN3)c2c1 | 0.7 | 7.3 |  |  |  |  |
| CCCCC/N=C(/N)N/N=C/c1csc2ccc(O)cc12 |  | < 7 |  |  |  |  |
